Experimental data from different studies.
Protocols differ between the studies behind these lines.
Target: Serine/threonine-protein kinase WNK1 (WNK1, Homo sapiens, UniProt Q9H4A3)

CCCCN(CCCC)C(=O)CN1C[C@@H](c2cc(OC)c3c(c2)OCO3)[C@H](C(=O)O)[C@H]1CC(C)(C)CCC — remaining binding (cell-free assay, competition with immobilised ligand; 1 µM): 96.8%
CS(=O)(=O)Nc1cccc(-c2csc(NC(=O)CSc3nc4nccnc4c(=O)n3CCc3ccccc3)n2)c1 — inhibition (enzyme activity, inhibitor; 10 µM): -3%
O=C(Nc1cnn(-c2csc(C(=O)NC3COC3)c2)c1)Nc1ccccc1Cl — remaining activity (enzyme activity, inhibitor; 5 µM): 99.7%
Cn1cncc1C1=CN(c2ncnc3[nH]cnc23)CCS1 — inhibition (enzyme activity, inhibitor, radiometric; 2 µM): 10.7%
Cc1sc(C(=O)NC2COC2)cc1-n1cc(NC(=O)Nc2c(F)cccc2Cl)cn1 — remaining activity (enzyme activity, inhibitor; 10 µM): 88.9%
N#Cc1ccc(Nc2ccc3[nH]c(=O)[nH]c3c2)c(Cl)c1 — remaining binding (cell-free assay, competition with immobilised ligand; 1 µM): 100%
Nc1ncnc2occ(-c3ccc(NC(=O)Nc4cc(C(F)(F)F)ccc4F)cc3)c12 — remaining signal (cell-free assay, inhibitor; 20 µM): 87%
CC(C)(C)c1nc(-c2cccc(NS(=O)(=O)c3c(F)cccc3F)c2F)c(-c2ccnc(N)n2)s1 — remaining activity (enzyme activity, inhibitor, radiometric; 1 µM): 98%
CN(c1nccc(-c2cnn3ncccc23)n1)C1CC1 — remaining binding (binding; 1 µM): 100%
CN([C@@H]1CCc2c(CC(=O)O)c3cc(S(C)(=O)=O)ccc3n2C1)S(=O)(=O)c1ccc(F)cc1 — remaining binding (cell-free assay, competition with immobilised ligand; 1 µM): 95%
COc1cc(/C=C/C(=O)CC(=O)/C=C/c2ccc(O)c(OC)c2)ccc1O — activity vs control (enzyme activity, inhibitor; 1 µM): 98%
C[C@@H]1CN(c2cc(-c3nn(C)c4ccc(OC5(C)CC5)cc34)ncn2)C[C@H](C)O1 — remaining binding (cell-free assay, competition with immobilised ligand; 1 µM): 82%
FC(F)(F)Oc1cccc(-c2cnc3ccc(-c4ccncc4)nn23)c1 — activity vs control (enzyme activity, inhibitor, radiometric; 5 µM): 99%
C[C@@H]1CN(c2cc(-c3n[nH]c4ccc(OC5(C)CC5)cc34)ncn2)C[C@H](C)O1 — remaining binding (cell-free assay, competition with immobilised ligand; 0.1 µM): 89%
COc1cc(Nc2cnc(C#N)c(O[C@H](C)CN(C)C)n2)ncc1-c1cnn(C)c1 — remaining activity (enzyme activity, inhibitor, radiometric; 1 µM): 95%
